The source of these data is ChEMBL document CHEMBL1275286, “Synthesis of the steroidal glycoside (25R)-3β,16β-diacetoxy-12,22-dioxo-5α-cholestan-26-yl β-D-glucopyranoside and its anti-cancer properties on cervicouterine HeLa, CaSki, and ViBo cells” (Eur J Med Chem, 2010).

A word on the IC50: it is the midpoint of a concentration-inhibition curve. Read a high IC50 as weaker potency in that assay.

In series [1] the test system is Ca-Ski. The series is described as follows: Induction of apoptosis in human CaSki cells assessed as DNA fragmentation at IC50 after 24 hrs by TUNEL assay. Type of series: functional, cell-based. The essentials: (§1)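 Cells on coverslips treated at IC50 for 24 h, with ethanol (10 μL/mL) as control. Fixed in 2% formaldehyde 20 min, permeabilized with 0.05% Triton X-100 for 5 min at 4 °C. TdT labeling with biotin-dUTP for 1 h at 37 °C, detected with rhodamine-streptavidin, DAPI counterstain. Fluorescence microscopy; representative of three independent assays.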

Series [2] deals with ViBo. The series is described as follows: Induction of apoptosis in human ViBo cells assessed as DNA fragmentation at IC50 after 24 hrs by TUNEL assay. It counts as functional, cell-based. The essentials:
as §1

Series [3] concerns HeLa. The series is described as follows: Induction of apoptosis in human HeLa cells assessed as DNA fragmentation at IC50 after 24 hrs by TUNEL assay. It counts as functional, cell-based. The essentials:
as §1

The subject of series [4] is ViBo. The series is described as follows: Induction of apoptosis in human ViBo cells assessed as caspase 3 activation at 65 uM after 24 hrs by immunocytochemistry. Type of series: functional, cell-based. The essentials:
(§2)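 Seeded at […] in RPMI-1640 with 5% NCS for 24 h, then treated with 42 or 65 μM. Fixed in formaldehyde, permeabilized in 0.5% Triton X-100, blocked. Rabbit polyclonal anti-active caspase-3 (1:50), then FITC goat anti-rabbit (1:200), DAPI counterstain. Epifluorescence microscopy; representative of three independent assays.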

For series [5], the system named is ViBo. Briefly: Induction of apoptosis in human ViBo cells assessed as caspase 3 activation at 42 uM after 24 hrs by immunocytochemistry. It counts as functional, cell-based. The gist of the method:
as §2

Series [6] relates to Ca-Ski. The series is described as follows: Induction of apoptosis in human CaSki cells assessed as caspase 3 activation at 42 uM after 24 hrs by immunocytochemistry. It counts as functional, cell-based. The essentials:
as §2

For series [7], the system named is Ca-Ski. The series is described as follows: Induction of apoptosis in human CaSki cells assessed as caspase 3 activation at 65 uM after 24 hrs by immunocytochemistry. Type of series: functional, cell-based. The gist of the method: as §2
Series [8] concerns HeLa. The series is described as follows: Induction of apoptosis in human HeLa cells assessed as caspase 3 activation at 42 uM after 24 hrs by immunocytochemistry. Type of series: functional, cell-based. The essentials: as §2
The subject of series [9] is ViBo. Briefly: Induction of apoptosis in human ViBo cells assessed as chromatin condensation at 42 uM after 24 hrs by DAPI staining. Type of series: functional, cell-based.
In series [10] the test system is HeLa. Briefly: Induction of apoptosis in human HeLa cells assessed as caspase 3 activation at 65 uM after 24 hrs by immunocytochemistry. Type of series: functional, cell-based. The gist of the method:
as §2

Series [11] has as its system HeLa. Briefly: Induction of apoptosis in human HeLa cells assessed as chromatin condensation at 65 uM after 24 hrs by DAPI staining. Type of series: functional, cell-based.
For series [12], the system named is Ca-Ski. The series is described as follows: Induction of apoptosis in human CaSki cells assessed as chromatin condensation at 65 uM after 24 hrs by DAPI staining. It counts as functional, cell-based.
A short description of series [13]: Cell cycle arrest in human ViBo cells assessed as accumulation at G1 phase at 65 uM after 24 hrs by flow cytometry. It counts as functional, cell-based. Conditions: 42 uM, in the assay text read “at 42 uM” for “at 65 uM”. The essentials: (§3)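 Seeded at 10^5 cells/mL and grown 24 h, then exposed to 42 or 65 μM for 24 h, with ethanol as control. Harvested with versene, fixed and permeabilized in 50% methanol/PBS, treated with RNase (2.5 U/mL), stained with propidium iodide (0.2 μg/mL). Flow cytometry gave % DNA distribution by phase; Student's t-test versus ethanol.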

In series [14] the test system is Ca-Ski. The series is described as follows: Cell cycle arrest in human CaSki cells assessed as accumulation at G2/M phase at 65 uM after 24 hrs by flow cytometry. Type of series: functional, cell-based. The gist of the method:
as §3

A short description of series [15]: Cell cycle arrest in human ViBo cells assessed as accumulation at G1 phase at 42 uM after 24 hrs by flow cytometry. Type of series: functional, cell-based. The essentials: as §3
In general terms: A flow cytometer gives signals particle by particle.

In series [16] the test system is HeLa. The series is described as follows: Cell cycle arrest in human HeLa cells assessed as accumulation at S phase at 65 uM after 24 hrs by flow cytometry. Type of series: functional, cell-based. The essentials:
as §3

The test system of series [17] is Ca-Ski. The series is described as follows: Cell cycle arrest in human CaSki cells assessed as accumulation at G2/M phase at 42 uM after 24 hrs by flow cytometry. It counts as functional, cell-based. The conditions noted are these: 65 uM, in the assay text read “at 65 uM” for “at 42 uM”. The essentials:
as §3

In series [18] the test system is HeLa. The series is described as follows: Cell cycle arrest in human HeLa cells assessed as accumulation at S phase at 42 uM after 24 hrs by flow cytometry. It counts as functional, cell-based. Conditions: 65 uM, in the assay text read “at 65 uM” for “at 42 uM”. The gist of the method:
as §3

For series [19], the system named is Ca-Ski. The series is described as follows: Cytotoxicity against human CaSki cells assessed as LDH release at IC50 after 24 hrs by spectrophotometry. Type of series: functional. The essentials: (§4)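 7500 cells/well grown 24 h, then exposed for 24 h to the line's IC50 concentration or to ethanol (10 μL/mL). LDH in the supernatant read by INT-formazan at 500 nm, expressed against Triton X-100 lysis set as 100%. Mean ± S.D. of three independent experiments with three repetitions; Student's t-test.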
(Release of lactate dehydrogenase indicates damage to the cell membrane.)

Series [20] is described as follows: Cytotoxicity against human ViBo cells assessed as LDH release at IC50 after 24 hrs by spectrophotometry. Type of series: functional. The essentials: as §4
The subject of series [21] is HeLa. The series is described as follows: Cytotoxicity against human HeLa cells assessed as LDH release at IC50 after 24 hrs by spectrophotometry. It counts as functional. The gist of the method: as §4
Series [22] has as its system Ca-Ski. The series is described as follows: Antiproliferative activity human CaSki cells after 24 hrs by crystal violet staining. Type of series: functional, cell-based. The gist of the method:
(§5)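 Cells kept in RPMI-1640 with 5% newborn calf serum, 37 °C, 5% CO2, in exponential growth. 7500 cells/well seeded and grown 24 h, then exposed to a range of concentrations with ethanol as vehicle (1% in controls). Crystal violet staining after 24 h, absorbance at 590 nm; IC50 from dose–response curves.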

Series [23] is described as follows: (§6) Antiproliferative activity human ViBo cells after 24 hrs by crystal violet staining. Type of series: functional, cell-based. The essentials:
as §5

The subject of series [24] is ViBo. The description is as §6. Type of series: functional, cell-based. The gist of the method: as §5
Series [25] has as its system HeLa. The series is described as follows: Antiproliferative activity human HeLa cells after 24 hrs by crystal violet staining. It counts as functional, cell-based. The essentials: as §5
Series [26] can be described thus: Antiproliferative activity non-tumor human cervical fibroblast at 65 uM after 24 hrs by crystal violet staining. The essentials: (§7)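 Primary fibroblasts from hysterectomy cervix explants of patients without malignant disease. Tissue digested with 0.05% trypsin at 37 °C, cultured in RPMI-1640 with 10% NCS, adherent cells subcultured. Exposed to 42 or 65 μM, with 1% ethanol in controls. Cell number by crystal violet staining.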

Series [27] is described as follows: Antiproliferative activity non-tumor human cervical fibroblast at 42 uM after 24 hrs by crystal violet staining. The gist of the method:
as §7

The nature of series [28]: Effect on enriched human lymphocyte proliferation at 42 uM after 72 hrs by CSFE staining. Type of series: cell-based. The essentials:
(§8)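 PBMCs from healthy donors' heparinized blood isolated on a Hypaque gradient; adherent cells removed after 1 h. Labeled with 12 μM CFSE (final) for 15 min at room temperature, quenched with NCS, washed. Plated at 2×10^5 cells/well, unstimulated, PHA-stimulated or treated (42 or 65 μM), five replicates, 72 h at 37 °C.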

Series [29] in a line: Effect on enriched human lymphocyte proliferation at 65 uM after 72 hrs by CSFE staining. It counts as cell-based. The gist of the method:
as §8

The nature of series [30]: Cytotoxicity against human lymphocytes assessed as LDH release at IC50 after 72 hrs by spectrophotometry. The conditions noted are these: lymphocyte.

Active and inactive are the calls of the source. The rule behind the calls is not given here.

`CC(=O)O[C@H]1CC[C@@]2(C)[C@@H](CC[C@@H]3[C@@H]2CC(=O)[C@]2(C)[C@@H]([C@H](C)C(=O)CC[C@@H](C)CO[C@@H]4O[C@H](CO)[C@@H](O)[C@H](O)[C@H]4O)[C@@H](OC(C)=O)C[C@@H]32)C1`: the result in the series with Ca-Ski [1], in the series on ViBo [2], in the series with HeLa [3], in the series with ViBo [4], with ViBo [5] and in the series on Ca-Ski [6] was Active. For the same compound, the outcome in the series on Ca-Ski [7], in the series on HeLa [8], in the series with ViBo [9], in the series on HeLa [10], in the series with HeLa [11] and with Ca-Ski [12] was Active. For the same compound, the outcome (in series [13]; in the series with Ca-Ski [14]; in [15]; with HeLa [16]; in the series with Ca-Ski [17]; in the series on HeLa [18]) was Active. Further, the Activity in the series on Ca-Ski [19] is 17%; in [20], 3%; in the series with HeLa [21] it was 13%; in the series with Ca-Ski [22] it was “Dose-dependent effect”; in the series with ViBo [24], “Dose-dependent effect”; with HeLa [25], “Dose-dependent effect”. Moreover, the Activity in series [26] is given as less than 20%; in series [27], less than 20%; in series [28] it was 73.88%; in [29], 71.06%; in [30], “Non-toxic”. Also, the IC50 turned out to be 65 µM in the series with Ca-Ski [22], 42 µM in [23] and 65 µM with HeLa [25].

In the case of `CC(=O)O[C@H]1CC[C@@]2(C)[C@@H](CC[C@@H]3[C@@H]2CC(=O)[C@]2(C)[C@@H]([C@H](C)C(=O)CC[C@@H](C)CO)[C@@H](OC(C)=O)C[C@@H]32)C1`, the Activity in the series on Ca-Ski [19] turned out to be 28%.
